ChEMBL document CHEMBL4118066, “QSAR-driven design, synthesis and discovery of potent chalcone derivatives with antitubercular activity” (Eur J Med Chem, 2017)
In brackets after ≈: the same amount, converted by molar mass.

Assays:
[1] = tested on: Mycobacterium tuberculosis; assay: Antitubercular activity against rifampin-resistant Mycobacterium tuberculosis H37Rv ATCC 35838 after 7 days under normoxic condition by microplate Alamar blue assay; assay type: functional; conditions: H37Rv ATCC 35838, 168 h
Method in brief: (§1)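 Replicating, normoxic cultures in Middlebrook 7H12 medium, exposed to compound for 7 d at 37 °C. Resazurin plus Tween 80 then added for a further 24 h at 37 °C. Fluorescence read at ex/em 530/590 nm. MIC is the lowest concentration giving 90% lower fluorescence than controls.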

[2] = tested on: Mycobacterium tuberculosis; assay: Antitubercular activity against isoniazid-resistant Mycobacterium tuberculosis H37Rv ATCC 35822 after 7 days under normoxic condition by microplate Alamar blue assay; assay type: functional; conditions: H37Rv ATCC 35822, 168 h; method in brief: as §1

SMILES | MIC90 [1] | MIC90 [2]
O=C(/C=C/c1ccc([N+](=O)[O-])o1)c1ccc(-n2ccnc2)cc1 | 1.19 µM (≈ 0.368 µg/mL) | 1.44 µM (≈ 0.445 µg/mL)
CSc1ccc(C(=O)/C=C/c2ccc([N+](=O)[O-])s2)cc1 | 0.14 µM (≈ 0.0428 µg/mL) | 0.22 µM (≈ 0.0672 µg/mL)
O=C(/C=C/c1ccc([N+](=O)[O-])o1)c1ccc(N2CCCCC2)cc1 | 0.07 µM (≈ 0.0228 µg/mL) | < 0.03 µM
O=C(/C=C/c1ccc([N+](=O)[O-])s1)c1ccc(-n2ccnc2)cc1 | 0.6 µM (≈ 0.195 µg/mL) | 0.3 µM (≈ 0.0976 µg/mL)
CCCCc1ccc(C(=O)/C=C/c2ccc([N+](=O)[O-])o2)cc1 | 4.7 µM (≈ 1.41 µg/mL) | 2.23 µM (≈ 0.667 µg/mL)
O=C(/C=C/c1ccc([N+](=O)[O-])o1)c1ccc(N2CCOCC2)cc1 | 0.55 µM (≈ 0.181 µg/mL) | 0.11 µM (≈ 0.0361 µg/mL)
NNC(=O)c1ccncc1 [ISONIAZID] | – | > 5 µM
O=C(/C=C/c1ccc([N+](=O)[O-])o1)c1ccc(I)cc1 | 1.18 µM (≈ 0.436 µg/mL) | 1.08 µM (≈ 0.399 µg/mL)
Cc1ccccc1C(=O)/C=C/c1ccc([N+](=O)[O-])o1 | 1.08 µM (≈ 0.278 µg/mL) | 1.07 µM (≈ 0.275 µg/mL)
CO[C@H]1/C=C/O[C@@]2(C)Oc3c(C)c(O)c4c(O)c(c(/C=N/N5CCN(C)CC5)c(O)c4c3C2=O)NC(=O)/C(C)=C\C=C\[C@H](C)[C@H](O)[C@@H](C)[C@@H](O)[C@@H](C)[C@H](OC(C)=O)[C@@H]1C [RIFAMPIN] | > 1 µM | –
O=C(/C=C/c1ccc([N+](=O)[O-])o1)c1ccc(N2CCNCC2)cc1 | 0.76 µM (≈ 0.249 µg/mL) | 0.19 µM (≈ 0.0622 µg/mL)
O=C(/C=C/c1ccc(Cl)s1)c1ccc(-n2ccnc2)cc1 | 8.89 µM (≈ 2.8 µg/mL) | 9.03 µM (≈ 2.84 µg/mL)
O=C(/C=C/c1ccc([N+](=O)[O-])o1)c1ccc(-c2ccccc2)cc1 | 3.45 µM (≈ 1.1 µg/mL) | 0.29 µM (≈ 0.0926 µg/mL)
CCCCc1ccc(C(=O)/C=C/c2ccc([N+](=O)[O-])s2)cc1 | 0.48 µM (≈ 0.151 µg/mL) | 0.31 µM (≈ 0.0978 µg/mL)
CC(C)(C)c1ccc(C(=O)/C=C/c2ccc([N+](=O)[O-])o2)cc1 | 0.29 µM (≈ 0.0868 µg/mL) | 0.22 µM (≈ 0.0659 µg/mL)
O=C(/C=C/c1ccc([N+](=O)[O-])o1)c1ccc(C2CCCCC2)cc1 | 1.12 µM (≈ 0.364 µg/mL) | 1.23 µM (≈ 0.4 µg/mL)
O=C(/C=C/c1ccc([N+](=O)[O-])o1)c1ccc(Br)cc1 | 0.76 µM (≈ 0.245 µg/mL) | 0.58 µM (≈ 0.187 µg/mL)
O=C(/C=C/c1ccc([N+](=O)[O-])o1)c1cccc(Br)c1 | 1.88 µM (≈ 0.606 µg/mL) | 1.12 µM (≈ 0.361 µg/mL)
COc1ccc(/C=C/C(=O)c2cccc(Br)c2)cc1 | 9.28 µM (≈ 2.94 µg/mL) | 4.94 µM (≈ 1.57 µg/mL)
CSc1ccc(C(=O)/C=C/c2ccc([N+](=O)[O-])o2)cc1 | 0.24 µM (≈ 0.0694 µg/mL) | 0.8 µM (≈ 0.231 µg/mL)
CC(C)(C)c1ccc(C(=O)/C=C/c2ccc([N+](=O)[O-])s2)cc1 | 0.14 µM (≈ 0.0442 µg/mL) | 0.15 µM (≈ 0.0473 µg/mL)
Cc1ccc(C(=O)/C=C/c2ccc([N+](=O)[O-])s2)cc1 | 1.21 µM (≈ 0.331 µg/mL) | 0.96 µM (≈ 0.262 µg/mL)
COc1ccc(/C=C/C(=O)c2cccc(I)c2)cc1 | 8.31 µM (≈ 3.03 µg/mL) | 7.75 µM (≈ 2.82 µg/mL)
Cc1cccc(C(=O)/C=C/c2ccc([N+](=O)[O-])o2)c1 | 3.78 µM (≈ 0.972 µg/mL) | 1.93 µM (≈ 0.496 µg/mL)
